From ChEMBL document CHEMBL2176944, “2-(3-Oxo-1,3-diphenylpropyl)malonic acids as potent allosteric ligands of the PIF pocket of phosphoinositide-dependent kinase-1: development and prodrug concept” (J Med Chem, 2012)
The source made the active and inactive calls. The rule behind the calls is not given here.

Experiments:
[1] = molecular target: T1, 3-phosphoinositide-dependent protein kinase 1 (Homo sapiens) (UniProt O15530); assay: Activation of PDK1 in IGF-I-stimulated HEK293 cells assessed as decrease of phosphorylation of PKB T-loop at 50 uM after 2 hrs by Western blot analysis; format: cell-based
T1 sequence (whole entry): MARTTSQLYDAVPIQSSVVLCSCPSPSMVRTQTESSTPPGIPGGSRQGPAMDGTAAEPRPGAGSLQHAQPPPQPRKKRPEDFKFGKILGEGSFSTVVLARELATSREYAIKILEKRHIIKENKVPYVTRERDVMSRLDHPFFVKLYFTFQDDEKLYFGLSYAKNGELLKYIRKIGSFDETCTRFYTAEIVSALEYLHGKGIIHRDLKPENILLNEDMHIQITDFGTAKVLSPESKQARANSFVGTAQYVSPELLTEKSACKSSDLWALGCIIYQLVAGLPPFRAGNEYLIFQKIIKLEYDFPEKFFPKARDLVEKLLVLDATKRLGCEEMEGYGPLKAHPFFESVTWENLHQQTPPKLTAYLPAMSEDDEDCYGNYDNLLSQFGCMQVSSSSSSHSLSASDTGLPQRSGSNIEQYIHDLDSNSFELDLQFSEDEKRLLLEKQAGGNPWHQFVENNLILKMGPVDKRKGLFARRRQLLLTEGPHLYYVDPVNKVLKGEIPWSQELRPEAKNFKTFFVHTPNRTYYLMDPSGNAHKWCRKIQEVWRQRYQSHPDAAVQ
How it was run: (§1)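 HEK293 cells in DMEM with 10% FBS were serum-starved 24 h, then given 50 μM compound or DMSO for 2 h and stimulated with IGF-I (10 ng/mL) for 20 min. For S6K and PKCζ, cells were first transiently transfected with GST-fusions of full-length S6K[T412E] and PKCζ (PEI). These proteins were pulled down on glutathione sepharose and immunoblotted for activation-loop phosphorylation (S6K Thr229, PKCζ Thr410), normalized to anti-GST. For PKB, untransfected cell lysates were immunoblotted with phospho-specific antibodies.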

[2] = molecular target: T1, 3-phosphoinositide-dependent protein kinase 1 (Homo sapiens); assay: Activation of PDK1 in IGF-I-stimulated HEK293 cells assessed as decrease of phosphorylation of PKCzeta at Thr410 at 50 uM after 2 hrs by Western blot analysis; format: cell-based; how it was run: as §1
[3] = molecular target: T1, 3-phosphoinositide-dependent protein kinase 1 (Homo sapiens); assay: Activation of PDK1 in IGF-I-stimulated HEK293 cells assessed as decrease of phosphorylation of S6K activation loop at 50 uM after 2 hrs by Western blot analysis; format: cell-based; how it was run: as §1
[4] = test system: L6; assay: Prodrug conversion in rat L6 cells assessed as production of 2-(3-Oxo-1-phenyl-3-(4-(trifluoromethyl)phenyl)propyl)malonic acid level in cytoplasm at 20 uM […] by HPLC analysis; format: ADME, cell-based; conditions: l6, 20 µM
[5] = test system: L6; assay: Prodrug conversion in rat L6 cells assessed as production of 2-(3-Oxo-1-phenyl-3-(4-(trifluoromethyl)phenyl)propyl)malonic acid level at 20 uM after 1 hr by mass spectroscopy analysis; format: ADME, cell-based; conditions: l6, 1 h
How it was run: (§2)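 Confluent rat L6 cells in serum-free DMEM were exposed to 20 μM ester prodrug for 5–90 min. Cells were then washed with cold PBS, trypsinized and counted. Carbamazepine was added as internal standard, and samples were acidified with HCl and extracted with ethyl acetate. Prodrug and free dicarboxylic acid were quantified by HPLC-MS/MS on a C18 column with TFA-containing gradients. DMSO-treated cells served as control.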

[6] = test system: L6; assay: Prodrug conversion in rat L6 cells assessed as prodrug degradation at 20 uM after 1 hr by mass spectroscopy analysis; format: ADME, cell-based; conditions: l6, 1 h
[7] = test system: L6; assay: Prodrug conversion in rat L6 cells assessed as reduction half life of prodrug at 20 uM […] by mass spectroscopy analysis; format: ADME, cell-based; conditions: l6, 20 µM
[8] = test system: L6; assay: Prodrug conversion in rat L6 cells assessed as production of 2-(3-Oxo-1-phenyl-3-(4-(trifluoromethyl)phenyl)propyl)malonic acid level in cytoplasm at 20 uM […] by mass spectroscopy analysis relative to control; format: ADME, cell-based; conditions: l6, 20 µM
[9] = test system: L6; assay: Cellular uptake in rat L6 cells at 20 uM after 5 mins by mass spectroscopy analysis; format: ADME, cell-based; conditions: l6, 5 min; how it was run: as §2
[10] = Hydrolysis half life of the compound; format: physicochemical
How it was run: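 Chemical stability of the ester prodrug was measured in cell-free medium at 37 °C, giving the half-life of spontaneous hydrolysis.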

Compound: CC(=O)OCOC(=O)C(C(=O)OCOC(C)=O)C(CC(=O)c1ccc(C(F)(F)F)cc1)c1ccccc1 (stereo not given)
- Activity [1]: inactive
- Activity [2]: inactive
- Activity [3]: Active
- Drug metabolism [4]: Active
- Drug metabolism [5]: 80 µM
- Drug metabolism [6]: > 90%
- t1/2 [7]: 4.3 min
- fold change (FC) [8]: 67
- Drug uptake [9]: Active
- half-life [10]: 4.8 h
